Experimental data collected from several papers.
Lines come from different studies, so protocols differ.

COc1ccc(-c2c(Nc3ccccn3)[nH]c3c(C4=CCCCC4)c(-c4ccccc4)nn3c2=O)cc1
AUC(0-t) (human, plasma; oral, 400 mg once daily, multiple doses, steady state, patients): 57300 ng·h/mL

CC(=O)N(C)[C@H]1CCN(C(=O)c2cnc3c(c2)C[C@](C)(c2ccc(F)cc2)N3)C1
AUC(0-t) (male human, plasma; oral, 15 mg, multiple doses, once daily, steady state): 1.97 µM·h

CC(C)n1c(C2CCNCC2)nc2c([N+](=O)[O-])c(Br)c(Br)cc21
AUC(0-t) (human, plasma; oral, 125 mg, patients): 1760 ng·h/mL

CC(C)[C@@H](CS(=O)(=O)C(C)C)N1C(=O)[C@@](C)(CC(=O)O)C[C@H](c2cccc(Cl)c2)[C@H]1c1ccc(Cl)cc1
unbound tissue/plasma ratio (FVB mouse, brain; oral, 20 mg/kg): 0.005

O=C(COc1ccc(Cl)cc1)NC12CC(c3nnc([C@H]4C[C@@H](OC(F)(F)F)C4)o3)(C1)C2
AUC (human, plasma; oral, 200 mg, multiple doses, once daily, steady state, healthy volunteers): 242 µM·h

COc1ccc(F)cc1C(=O)NCc1ccc(-c2nn([C@@H](C)C(F)(F)F)c(N)c2C(N)=O)cc1
AUC(0-inf) (human, plasma; oral, 200 mg, single dose): 80800 ng·h/mL

COc1ccc2c(c1)CN(C(=O)CCN1CCC(Cc3ccccc3)CC1)CC[S@@+]2[O-]
AUC(0-t) (male human, plasma; intravenous, 0.6 mg/kg, healthy volunteers): 3180 ng·h/mL

NCc1cc2c(cc1F)C(=O)N(C1CCC(=O)NC1=O)C2 (centres unmarked)
Tmax (male cynomolgus monkey, plasma; oral, 0.3 mg/kg): 2 h
